The source made the active and inactive calls. The rule behind the calls is not given here.
Key:
[1] = molecular target: T1, Amine oxidase [flavin-containing] B (Homo sapiens, UniProt P27338); assay: Inhibition of recombinant human MAOB expressed in baculovirus infected in BTI cells using benzylamine as substrate preincubated with enzyme for 30 mins followed by substrate addition and measured every 2.5 mins for 30 mins by Amplex-Red oxidation assay
T1 sequence (P27338 whole entry): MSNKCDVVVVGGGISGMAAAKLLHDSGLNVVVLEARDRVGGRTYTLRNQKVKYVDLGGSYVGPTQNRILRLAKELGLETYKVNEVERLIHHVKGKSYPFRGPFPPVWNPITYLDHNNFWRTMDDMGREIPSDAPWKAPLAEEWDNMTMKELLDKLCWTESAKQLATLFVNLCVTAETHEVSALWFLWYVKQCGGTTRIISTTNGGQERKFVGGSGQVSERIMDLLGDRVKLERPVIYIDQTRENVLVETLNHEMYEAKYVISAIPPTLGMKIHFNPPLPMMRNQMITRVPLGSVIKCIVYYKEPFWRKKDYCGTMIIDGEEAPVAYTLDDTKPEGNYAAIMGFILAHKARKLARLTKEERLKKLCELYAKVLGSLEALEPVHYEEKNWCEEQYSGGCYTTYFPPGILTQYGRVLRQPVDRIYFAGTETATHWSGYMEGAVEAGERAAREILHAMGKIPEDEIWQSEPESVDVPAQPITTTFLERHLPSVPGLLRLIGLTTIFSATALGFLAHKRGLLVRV

[2] = molecular target: T2, Amine oxidase [flavin-containing] A (Homo sapiens, UniProt P21397); assay: Inhibition of recombinant human MAOA expressed in baculovirus infected in BTI cells using tyramine as substrate preincubated with enzyme for 30 mins followed by substrate addition and measured every 2.5 mins for 30 mins by Amplex-Red oxidation assay
T2 sequence (P21397 whole entry): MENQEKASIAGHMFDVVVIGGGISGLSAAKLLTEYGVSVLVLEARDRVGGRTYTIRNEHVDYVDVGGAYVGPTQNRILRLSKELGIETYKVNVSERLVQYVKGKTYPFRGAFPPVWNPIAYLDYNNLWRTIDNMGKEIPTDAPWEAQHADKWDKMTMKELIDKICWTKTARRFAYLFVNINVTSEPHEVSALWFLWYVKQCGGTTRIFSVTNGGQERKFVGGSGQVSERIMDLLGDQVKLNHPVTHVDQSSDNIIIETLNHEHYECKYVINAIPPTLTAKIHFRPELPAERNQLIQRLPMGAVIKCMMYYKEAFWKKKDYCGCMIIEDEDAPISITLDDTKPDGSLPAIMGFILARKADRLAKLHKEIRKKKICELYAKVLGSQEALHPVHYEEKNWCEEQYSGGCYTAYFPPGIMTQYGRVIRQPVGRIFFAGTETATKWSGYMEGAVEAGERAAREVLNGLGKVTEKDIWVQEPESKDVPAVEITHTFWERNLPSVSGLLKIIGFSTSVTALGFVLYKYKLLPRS

Mus musculus [3] = assay: Antifibrotic activity in ip dosed bleomycin-induced C57BL/6 mouse model of lung fibrosis assessed as reduction in Ashcroft score administered on day 7 to 27 measured on day 28 by H and E staining based microscopy; format: functional, organism-based
Outline: (§1)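 Female C57BL/6 mice, 6-8 weeks old, under isoflurane received intranasal bleomycin sulphate 0.05 U/mouse in PBS; controls got PBS. Once-daily i.p. treatment days 7-27, n=12/group; imatinib 50 mg/kg i.p. as comparator. Sacrifice at day 28; lung fibrosis scored by Ashcroft score.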

Mus musculus [4] = assay: Antifibrotic activity in bleomycin-induced C57BL/6 mouse model of lung fibrosis assessed as reduction in Ashcroft score at 15 mg/kg, ip administered on day 7 to 27 measured on day 28 by H and E staining based microscopy; format: functional, organism-based; outline: as §1
Lysyl oxidase homolog 2 [5] = molecular target: T3, Lysyl oxidase homolog 2 (Homo sapiens, UniProt Q9Y4K0); assay: Time-dependent inhibition of recombinant human C-terminal His-tagged […] (1-774 residues) expressed in mouse myeloma cells assessed as apparent inhibition constant using putrescine as substrate by kitz-wilson plot analysis
T3 sequence (Q9Y4K0 whole entry): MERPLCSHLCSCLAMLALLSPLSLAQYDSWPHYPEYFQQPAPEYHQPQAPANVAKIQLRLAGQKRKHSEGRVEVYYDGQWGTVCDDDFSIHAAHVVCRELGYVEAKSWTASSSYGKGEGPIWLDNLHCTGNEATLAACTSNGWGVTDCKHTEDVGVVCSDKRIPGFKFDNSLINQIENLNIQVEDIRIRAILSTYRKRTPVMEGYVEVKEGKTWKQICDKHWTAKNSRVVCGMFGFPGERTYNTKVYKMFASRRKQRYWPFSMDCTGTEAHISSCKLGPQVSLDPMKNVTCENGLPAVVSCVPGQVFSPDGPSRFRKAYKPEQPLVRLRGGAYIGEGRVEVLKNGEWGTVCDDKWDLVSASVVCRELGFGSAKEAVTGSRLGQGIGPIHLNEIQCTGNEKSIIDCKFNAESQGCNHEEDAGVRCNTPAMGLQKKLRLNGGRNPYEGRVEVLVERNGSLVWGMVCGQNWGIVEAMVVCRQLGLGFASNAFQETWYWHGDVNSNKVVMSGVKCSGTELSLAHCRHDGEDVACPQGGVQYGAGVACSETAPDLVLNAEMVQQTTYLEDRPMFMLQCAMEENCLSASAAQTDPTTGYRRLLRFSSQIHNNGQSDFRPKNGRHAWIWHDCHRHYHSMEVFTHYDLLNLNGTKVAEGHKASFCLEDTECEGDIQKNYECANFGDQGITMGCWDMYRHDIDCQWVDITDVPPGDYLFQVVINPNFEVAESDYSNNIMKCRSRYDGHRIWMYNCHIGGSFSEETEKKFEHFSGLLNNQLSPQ
Outline: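 Recombinant human LOXL2 preincubated with inhibitor for varying times at 37 °C, then 5 mM putrescine added with 120 µM Amplex Red and 1.5 U/mL HRP. Buffer was 1.2 M urea, 50 mM sodium borate, pH 8.2. Fluorescence read every 2.5 min for 30 min. Apparent Ki and kinact derived by Kitz–Wilson analysis.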

[6] = Stability in dog plasma assessed as half life
Lysyl oxidase homolog 2 [7] = molecular target: T3, Lysyl oxidase homolog 2; assay: Inhibition of recombinant human LOXL2 assessed as inhibition of collagen cross linking compound replenishment for 5 days and measured on day 7 by UPLC-ESI-MS/MS analysis
Lysyl oxidase homolog 2 [8] = molecular target: T3, Lysyl oxidase homolog 2; assay: Inhibition of recombinant human C-terminal His-tagged […] (1-774 residues) expressed in mouse myeloma cells assessed as inhibition of collagen oxidation measured every 1 min for 3 hrs by Amplex-Red oxidation assay; format: cell-based
Outline: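 Rat tail type I collagen (1.5 mg/mL in 50 mM borate pH 8.2) combined with rhLOXL2 with or without inhibitor (BAPN 100 µM control). Amplex Red (120 µM)/HRP (1.5 U/mL) mix added. Fluorescence read every 1 min for 3 h at 37 °C; slope from the linear 20-40 min phase used for IC50.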

SMILES: Cc1c(-c2cccc(S(=O)(=O)N(C)C)c2)c2ccccc2n1C/C(F)=C/CN.Cl
- IC50 ([1]; read-out: pIC50 (converted)): > 31600 nM
- IC50 ([2]; read-out: pIC50 (converted)): > 31600 nM

SMILES: CCOC(=O)c1ccc2c(c1)c(-c1cccc(S(=O)(=O)N(C)C)c1)c(C)n2C/C(F)=C/CN.Cl
- inhibition (Mus musculus [3]): Dose-dependent effect
- inhibition (Mus musculus [4]): Active

SMILES: Cc1c(-c2cccc(S(=O)(=O)N(C)C)c2)c2cc(C(=O)O)ccc2n1C/C(F)=C/CN.Cl
- Ki (Lysyl oxidase homolog 2 [5]): 83 nM
- half-life [6]: > 2 h
- IC50 (Lysyl oxidase homolog 2 [7]): 13 nM
- IC50 ([1]; read-out: IC50): > 30000 nM
- IC50 (Lysyl oxidase homolog 2 [8]): 13 nM
- IC50 ([2]; read-out: IC50): > 30000 nM
